Laboratory results taken from ChEMBL document CHEMBL2062456, “Green synthesis and anti-infective activities of fluorinated pyrazoline derivatives” (2012).
Values after ≈ are worked out from the molar mass of the structure shown.

Columns and labels:
Format in all cases: functional
[1] = test system: Candida albicans; test: Antifungal activity against Candida albicans MTCC 227
[2] = test system: Aspergillus clavatus; test: Antifungal activity against Aspergillus clavatus MTCC 1323
[3] = test system: Aspergillus niger; test: Antifungal activity against Aspergillus niger MTCC 282
[4] = test system: Escherichia coli; test: Antibacterial activity against Escherichia coli MTCC 443
[5] = test system: Mycobacterium tuberculosis; test: Antitubercular activity against Mycobacterium tuberculosis H37Rv by Lowenstein-Jensen slope method
Summary of the method: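 Lowenstein–Jensen medium used both to grow the strain and to dilute test drugs. Inoculum adjusted to 1 mg/mL. Compounds were made as 2 mg/mL stocks and diluted with 1% DMSO. Primary screen at 500, 250 and 125; actives were retested at 100 down to 1.5625 (twofold series). MIC is the minimum concentration inhibiting 99% of growth. Vehicle and reference controls were included, and tests were run in duplicate.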

[6] = test system: Bacillus subtilis; test: Antibacterial activity against Bacillus subtilis MTCC 441
[7] = test system: Streptococcus pyogenes; test: Antibacterial activity against Streptococcus pyogenes MTCC 442
[8] = test system: Staphylococcus aureus; test: Antibacterial activity against Staphylococcus aureus MTCC 96

NYSTATIN
MIC99 [1]: 100 µg/mL
MIC99 [2]: 100 µg/mL
MIC99 [3]: 100 µg/mL

Cc1ccc(C2CC(c3cn(-c4ccccc4)nc3-c3ccc(F)cc3)=NN2)cc1 (configuration not stated)
MIC99 [4]: 50 µg/mL (≈ 126 µM)
MIC99 [5]: 10 µg/mL (≈ 25.2 µM)
MIC99 [6]: 50 µg/mL (≈ 126 µM)
MIC99 [7]: 10 µg/mL (≈ 25.2 µM)
MIC99 [1]: 25 µg/mL (≈ 63.1 µM)
MIC99 [8]: 12.5 µg/mL (≈ 31.5 µM)
MIC99 [2]: 100 µg/mL (≈ 252 µM)
MIC99 [3]: 100 µg/mL (≈ 252 µM)

O=C(/C=C/c1cn(-c2ccccc2)nc1-c1ccc(F)cc1)c1ccc(Cl)cc1
MIC99 [4]: 6.25 µg/mL (≈ 15.5 µM)
MIC99 [5]: 10 µg/mL (≈ 24.8 µM)
MIC99 [6]: 12.5 µg/mL (≈ 31 µM)
MIC99 [7]: 20 µg/mL (≈ 49.6 µM)
MIC99 [1]: 100 µg/mL (≈ 248 µM)
MIC99 [8]: 25 µg/mL (≈ 62.1 µM)
MIC99 [2]: > 100 µg/mL
MIC99 [3]: > 100 µg/mL

Cc1ccc(C(=O)/C=C/c2cn(-c3ccccc3)nc2-c2ccc(F)cc2)cc1
MIC99 [4]: 12.5 µg/mL (≈ 32.7 µM)
MIC99 [5]: 6.25 µg/mL (≈ 16.3 µM)
MIC99 [6]: 20 µg/mL (≈ 52.3 µM)
MIC99 [7]: 25 µg/mL (≈ 65.4 µM)
MIC99 [1]: 50 µg/mL (≈ 131 µM)
MIC99 [8]: 20 µg/mL (≈ 52.3 µM)
MIC99 [2]: 100 µg/mL (≈ 261 µM)
MIC99 [3]: 100 µg/mL (≈ 261 µM)

O=C(N[C@H](CO)[C@H](O)c1ccc([N+](=O)[O-])cc1)C(Cl)Cl [CHLORAMPHENICOL]
MIC99 [4]: 50 µg/mL (≈ 155 µM)
MIC99 [6]: 50 µg/mL (≈ 155 µM)
MIC99 [7]: 50 µg/mL (≈ 155 µM)
MIC99 [8]: 50 µg/mL (≈ 155 µM)

Fc1ccc(-c2nn(-c3ccccc3)cc2C2=NNC(c3ccccc3)C2)cc1 (configuration not stated)
MIC99 [4]: 10 µg/mL (≈ 26.1 µM)
MIC99 [5]: 25 µg/mL (≈ 65.4 µM)
MIC99 [6]: 20 µg/mL (≈ 52.3 µM)
MIC99 [7]: 50 µg/mL (≈ 131 µM)
MIC99 [1]: 50 µg/mL (≈ 131 µM)
MIC99 [8]: 50 µg/mL (≈ 131 µM)
MIC99 [2]: 50 µg/mL (≈ 131 µM)
MIC99 [3]: 50 µg/mL (≈ 131 µM)

NNC(=O)c1ccncc1 [ISONIAZID]
MIC99 [5]: 0.2 µg/mL (≈ 1.46 µM)

GENTAMICIN
MIC99 [4]: 0.05 µg/mL
MIC99 [6]: 1 µg/mL
MIC99 [7]: 0.5 µg/mL
MIC99 [8]: 0.25 µg/mL

O=C(O)c1cn(C2CC2)c2cc(N3CCNCC3)c(F)cc2c1=O [CIPROFLOXACIN]
MIC99 [4]: 25 µg/mL (≈ 75.4 µM)
MIC99 [6]: 25 µg/mL (≈ 75.4 µM)
MIC99 [7]: 50 µg/mL (≈ 151 µM)
MIC99 [8]: 50 µg/mL (≈ 151 µM)

CC1(C)S[C@@H]2[C@H](NC(=O)[C@H](N)c3ccccc3)C(=O)N2[C@H]1C(=O)O [AMPICILLIN]
MIC99 [4]: 100 µg/mL (≈ 286 µM)
MIC99 [6]: 100 µg/mL (≈ 286 µM)
MIC99 [7]: 100 µg/mL (≈ 286 µM)
MIC99 [8]: 250 µg/mL (≈ 715 µM)

COC1=CC(=O)C[C@@H](C)[C@]12Oc1c(Cl)c(OC)cc(OC)c1C2=O [GRISEOFULVIN]
MIC99 [1]: 500 µg/mL (≈ 1420 µM)
MIC99 [2]: 100 µg/mL (≈ 283 µM)
MIC99 [3]: 100 µg/mL (≈ 283 µM)

CCn1cc(C(=O)O)c(=O)c2cc(F)c(N3CCNCC3)cc21 [NORFLOXACIN]
MIC99 [4]: 10 µg/mL (≈ 31.3 µM)
MIC99 [6]: 10 µg/mL (≈ 31.3 µM)
MIC99 [7]: 10 µg/mL (≈ 31.3 µM)
MIC99 [8]: 10 µg/mL (≈ 31.3 µM)

O=C(/C=C/c1cn(-c2ccccc2)nc1-c1ccc(F)cc1)c1ccccc1
MIC99 [4]: 20 µg/mL (≈ 54.3 µM)
MIC99 [5]: 50 µg/mL (≈ 136 µM)
MIC99 [6]: 25 µg/mL (≈ 67.9 µM)
MIC99 [7]: 12.5 µg/mL (≈ 33.9 µM)
MIC99 [1]: 25 µg/mL (≈ 67.9 µM)
MIC99 [8]: 10 µg/mL (≈ 27.1 µM)
MIC99 [2]: 50 µg/mL (≈ 136 µM)
MIC99 [3]: 50 µg/mL (≈ 136 µM)

Fc1ccc(-c2nn(-c3ccccc3)cc2C2=NNC(c3ccc(F)cc3)C2)cc1 (configuration not stated)
MIC99 [4]: 20 µg/mL (≈ 49.9 µM)
MIC99 [5]: 25 µg/mL (≈ 62.4 µM)
MIC99 [6]: 25 µg/mL (≈ 62.4 µM)
MIC99 [7]: 25 µg/mL (≈ 62.4 µM)
MIC99 [1]: 20 µg/mL (≈ 49.9 µM)
MIC99 [8]: 25 µg/mL (≈ 62.4 µM)
MIC99 [2]: 50 µg/mL (≈ 125 µM)
MIC99 [3]: 50 µg/mL (≈ 125 µM)

O=C(/C=C/c1cn(-c2ccccc2)nc1-c1ccc(F)cc1)c1ccc(F)cc1
MIC99 [4]: 25 µg/mL (≈ 64.7 µM)
MIC99 [5]: 25 µg/mL (≈ 64.7 µM)
MIC99 [6]: 20 µg/mL (≈ 51.8 µM)
MIC99 [7]: 10 µg/mL (≈ 25.9 µM)
MIC99 [1]: 100 µg/mL (≈ 259 µM)
MIC99 [8]: 6.25 µg/mL (≈ 16.2 µM)
MIC99 [2]: 20 µg/mL (≈ 51.8 µM)
MIC99 [3]: 20 µg/mL (≈ 51.8 µM)

Fc1ccc(-c2nn(-c3ccccc3)cc2C2=NNC(c3ccc(Br)cc3)C2)cc1 (configuration not stated)
MIC99 [4]: 6.25 µg/mL (≈ 13.5 µM)
MIC99 [5]: 50 µg/mL (≈ 108 µM)
MIC99 [6]: 10 µg/mL (≈ 21.7 µM)
MIC99 [7]: 10 µg/mL (≈ 21.7 µM)
MIC99 [1]: 10 µg/mL (≈ 21.7 µM)
MIC99 [8]: 6.25 µg/mL (≈ 13.5 µM)
MIC99 [2]: 10 µg/mL (≈ 21.7 µM)
MIC99 [3]: 10 µg/mL (≈ 21.7 µM)

O=C(/C=C/c1cn(-c2ccccc2)nc1-c1ccc(F)cc1)c1ccc(Br)cc1
MIC99 [4]: 20 µg/mL (≈ 44.7 µM)
MIC99 [5]: 50 µg/mL (≈ 112 µM)
MIC99 [6]: 20 µg/mL (≈ 44.7 µM)
MIC99 [7]: 20 µg/mL (≈ 44.7 µM)
MIC99 [1]: 10 µg/mL (≈ 22.4 µM)
MIC99 [8]: 25 µg/mL (≈ 55.9 µM)
MIC99 [2]: > 100 µg/mL
MIC99 [3]: > 100 µg/mL

Fc1ccc(-c2nn(-c3ccccc3)cc2C2=NNC(c3ccc(Cl)cc3)C2)cc1 (configuration not stated)
MIC99 [4]: 25 µg/mL (≈ 60 µM)
MIC99 [5]: 6.25 µg/mL (≈ 15 µM)
MIC99 [6]: 25 µg/mL (≈ 60 µM)
MIC99 [7]: 20 µg/mL (≈ 48 µM)
MIC99 [1]: 100 µg/mL (≈ 240 µM)
MIC99 [8]: 20 µg/mL (≈ 48 µM)
MIC99 [2]: 50 µg/mL (≈ 120 µM)
MIC99 [3]: 50 µg/mL (≈ 120 µM)
